Rows were chosen to be rich in hits. Some 2.1% of all compounds tested hit in one or more screens of this group.
UCH37 inh – inhibitors of human UCH37 deubiquitinase, primary screen, biochemical, Ub-AMC cleavage, fluorescence; purified proteasome/UCH37; inhibition, % (concentration not given with the values); hit rate 0.33% among 330,000; Ubiquitin carboxyl-terminal hydrolase isozyme L5 (Homo sapiens), Q9Y5K5;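 active means mean inhibition over replicate wells above about 20%, limit read from the data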;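 further: 0% = compound-free wells with enzyme and 100% = wells lacking proteasome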
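Reagent: Ub-AMC substrate; assay system: Proteasome-associated human UCH37 deubiquitinase; controls: no-proteasome and no-compound wells; read-out: % inhibition of Ub-AMC cleavage fluorescence; timing: 30 min preincubation with enzyme, 25 min cleavage at room temperature; signal: AMC fluorescence from Ub-AMC cleavage, excitation 355 nm, emission 460 nm; buffer or medium: Tris-HCl pH 7.4 plus ovalbumin, ATP-MgCl2, DTT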
B2AR ag – beta2AR agonists driving receptor internalization, primary screen, cell-based, FAP fluorogen, flow cytometry; Am2.2-beta2AR cells; response, % (test concentration not listed); hit rate 0.43% among 340,000; Beta-2 adrenergic receptor (Homo sapiens), P07550;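 active means response above a set limit, near 3 SD of response in nonfluorescent compounds, cut at about 42% in these data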
Target sequence (P07550 whole entry, looked up): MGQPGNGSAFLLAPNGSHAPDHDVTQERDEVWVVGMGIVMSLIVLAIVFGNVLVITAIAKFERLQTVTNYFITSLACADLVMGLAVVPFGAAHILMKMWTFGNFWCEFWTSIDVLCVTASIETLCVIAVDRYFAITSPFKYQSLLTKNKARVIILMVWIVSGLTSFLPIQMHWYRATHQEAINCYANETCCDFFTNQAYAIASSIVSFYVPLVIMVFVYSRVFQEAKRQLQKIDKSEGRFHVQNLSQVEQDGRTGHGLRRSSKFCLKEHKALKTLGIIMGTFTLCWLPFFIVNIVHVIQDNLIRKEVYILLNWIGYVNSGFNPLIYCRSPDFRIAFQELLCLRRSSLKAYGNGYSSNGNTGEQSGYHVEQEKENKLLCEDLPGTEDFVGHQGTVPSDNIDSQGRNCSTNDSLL
aDG glyco up – activators of alpha-DG glycosylation, primary screen, uHTS, Pro5-aDG cells, AlphaScreen | activation, % at 10 µM | AID 624168, 2012 | alpha-DG glycosylation AlphaScreen (IIH6); 0% Pro5, 100% B10-LARGE cell signal | hit rate 0.22% among 360,000;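 active means activation of at least 8% versus controls, or a plate z-score of at least 8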;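 further: Pro5 are CHO cells carrying HIG-tagged alpha-DG that lacks glycosylation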
H9c2 protect – cardioprotection against H2O2-induced cell death, primary screen, uHTS, H9c2 cells, ATPLite luminescence; H9c2 cardiomyocytes, H2O2 injury protection, 2 h; protection from H2O2 cell death, % at 20 µM; hit rate 0.63% among 360,000; AID 588492, 2011;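 active means compounds giving at least 50% protection of heart cells from peroxide-induced death in the single-dose screen, raw or plate-pattern-corrected value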;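 further: 0% = DMSO wells with peroxide and 100% = DMSO wells without peroxide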
PfGluPho inh – PfG6PD enzyme inhibitors, primary screen, biochemical, fluorescence intensity, uHTS | glucose-6-phosphate dehydrogenase-6-phosphogluconolactonase (Plasmodium falciparum 3D7) | PfGluPho enzyme, NADPH resazurin-diaphorase fluorescence | inhibition, % at 20 µM | hit rate 0.78% among 350,000;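 active means inhibition reaching at least a set limit at 20 µM in the primary screen, cut at about 59% in these data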;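 further: 0% = DMSO wells with substrate and 100% = DMSO wells lacking glucose-6-phosphate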
HKDC1 inh – HKDC1 hexokinase inhibitors, primary screen, biochemical, fluorescence, uHTS; Q2TB90; recombinant HKDC1, G6PDH/diaphorase resazurin coupled fluorescence; inhibition, % at 20 µM; hit rate 0.16% among 340,000; AID 493160, 2011;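 active means inhibition above about 35% when tested at 20 µM, limit read from the data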;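 further: plate controls were DMSO wells with enzyme for no effect and DMSO wells lacking enzyme for full effect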
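System: Recombinant HKDC1 hexokinase | Amount: HKDC1 at 5 µg/mL | Reagent: Glucose with 1 mM ATP | Doses: Single 20 µM dose | Incubation: Reaction time 90 min, room temperature, protected from light | Signal: Coupled resazurin fluorescence, excitation 525 nm, emission 613 nm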
Active calls of the source: *; · = not tested or not shown.

SMILES	UCH37 inh	B2AR ag	aDG glyco up	H9c2 protect	PfGluPho inh	HKDC1 inh
CN(C)c1nc(Oc2ccc(N)cc2)nc(N(C)C)n1	1	77*	0	15	-3	-1
COC(=O)NN=Cc1cc(C)n(-c2ccccc2)c1C	5	·	·	·	·	·
COc1ccccc1NC(=O)c1ccc(NC(=O)Cc2n[nH]c(=O)c3ccccc23)cc1	4	2	0	70*	13	-2
O=C(NN=Cc1ccccc1Br)c1cccc(S(=O)(=O)N2CCOCC2)c1	8	·	·	·	·	·
Clc1ccccc1-c1nc(NN=Cc2cccnc2)c2ccccc2n1	6	·	·	·	·	·
O=C(NCCc1ccc(C(F)(F)F)cc1)C1COc2ccccc2O1 (stereo not given)	5	-3	0	3	9	-4
O=C(O)c1ccc(N=Cc2c(O)ccc3oc4c(c23)CCCC4)cc1	·	10	0	62*	-10	10
CCN(C(=O)COC(=O)c1ccc([N+](=O)[O-])o1)C1CCCCC1	21*	3	0	21	18	2
CCC(=NNC(N)=O)c1ccc(OC(F)F)cc1	3	·	·	·	·	·
COc1ccccc1C(=O)NCCC(=O)N1CCCC(C(F)(F)F)C1 (stereo not given)	0	-2	0	-3	9	-5
Cc1ccc(C=NNC(=O)c2cccc(S(=O)(=O)Nc3ccccc3Cl)c2)s1	5	·	·	·	·	·
C/C(C=NNC(=O)c1cc(C)oc1C)=C/c1ccccc1	5	·	·	·	·	·
CC(C)c1ccc(C2CC(=O)N3CN(C)CSC3=C2C#N)cc1 (stereo not given)	·	2	0	-2	86*	27
CCNC(=S)NN=Cc1cccc(OCc2c(F)cccc2Cl)c1	6	·	·	·	·	·
O=C(NCCC1=CCCCC1)C1CCN(S(=O)(=O)c2cnc[nH]2)CC1	20*	1	0	14	-5	1
CCNC(=O)COc1cccc(C(=O)NCc2ccccc2)c1	6	1	0	-4	5	-9
CCOc1ccc2[nH]c3c(N4CCN(C(=O)c5ccco5)CC4)ncnc3c2c1	-92	·	0	40	28	11
CN(C(=O)COC(=O)CSc1ccc([N+](=O)[O-])cc1)C1CCS(=O)(=O)C1 (stereo not given)	7	-1	0	8	32	5
COc1cccc(NC(=O)CN(C)C(=O)CCCc2nc3ccccc3c(=O)[nH]2)c1	0	-2	0	64*	1	-5
CC1CC(=O)c2c(cc3c(-c4c(O)cc(O)c5c(O)c6c(cc45)OC(C)CC6=O)c(O)cc(O)c3c2O)O1 (stereo not given)	22*	-3	1	-17	-22	12
CC(Oc1ccccc1)C(=O)NNC(=O)c1ccccn1 (stereo not given)	0	1	1	35	3	-8
O=c1[nH]n(CC2COC3(CCCCC3)O2)c(=O)c2ccccc12 (stereo not given)	4	5	0	52*	-9	-7
COC(=O)c1c(C)oc2ccc(N(C(=O)Oc3ccccc3)S(=O)(=O)c3ccc(Cl)c([N+](=O)[O-])c3)cc12	1	60*	0	-15	-4	7
O=C(CSc1nnnn1C1CC2CCC1C2)Nc1ccnc2ccccc12 (stereo not given)	·	6	7.4*	-30	-3	-2
COc1cc(C(=O)NN=Cc2ccc(OC(=O)c3cccc(C)c3)cc2)ccc1O	1	·	·	·	·	·
O=C(NNC(=S)NC(=O)c1cccc([N+](=O)[O-])c1)c1ccc(Br)cc1	5	-8	0	56*	-43	-7
Cc1cc(C)c(C)c(S(=O)(=O)N2CCN(c3ncnc4ccccc34)CC2)c1C	-2	12	2	-20	6	6
N#Cc1c(-c2cccs2)cc(-c2cccnc2)nc1N	-346	6	1	73*	7	4

Source: PubChem BioAssay
